Paper PMC2649372 (Biochemistry, 2008)
Where a chain is given by its changes, count along the chain named. Marks after values point to notes of the source that are not given here.

Experiments:
[1] = molecular target: E129Q mutant 5-HT3 receptor (mouse 5-HT3A subunit) (Mus musculus, UniProt P23979, E129Q); assay: Agonist-induced currents, voltage clamp electrophysiology in Xenopus oocytes; type: cell-based; conditions: NR = no response
[2] = molecular target: T1, N128D mutant 5-HT3 receptor (mouse 5-HT3A subunit) (Mus musculus, UniProt P23979, N128D); assay: as above; type: cell-based; conditions: N128D
T1 sequence (P23979 24-483 isoform P23979-2 N128D limits assumed): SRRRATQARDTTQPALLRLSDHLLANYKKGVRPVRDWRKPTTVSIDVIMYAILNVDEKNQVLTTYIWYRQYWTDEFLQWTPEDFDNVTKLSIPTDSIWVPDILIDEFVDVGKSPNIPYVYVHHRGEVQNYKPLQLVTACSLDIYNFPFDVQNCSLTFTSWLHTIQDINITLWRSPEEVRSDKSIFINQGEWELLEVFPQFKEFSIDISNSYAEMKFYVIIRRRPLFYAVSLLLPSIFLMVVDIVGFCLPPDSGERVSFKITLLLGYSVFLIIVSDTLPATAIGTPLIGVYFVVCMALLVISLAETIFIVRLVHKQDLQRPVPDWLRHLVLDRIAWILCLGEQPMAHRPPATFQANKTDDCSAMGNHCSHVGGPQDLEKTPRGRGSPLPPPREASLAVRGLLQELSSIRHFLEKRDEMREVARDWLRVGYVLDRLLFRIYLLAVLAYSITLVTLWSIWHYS

[3] = molecular target: T2, N128-Akp mutant 5-HT3 receptor (mouse 5-HT3A subunit) (Mus musculus, UniProt Q6J1J7); assay: Agonist-induced currents, voltage clamp electrophysiology in Xenopus oocytes; type: cell-based
T2 sequence (Q6J1J7 24-483): T1 sequence (P23979 24-483 isoform P23979-2 N128D limits assumed) with D105N, F436L
How it was run: (§1)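 Mouse 5-HT3A receptor carrying Nha or Akp, introduced by nonsense suppression. Stage V-VI Xenopus oocytes were co-injected with 5 ng cRNA and 25 ng photodeprotected aminoacyl-tRNA. Controls received tRNA without an amino acid. At 24-72 h, agonist currents were recorded by two-electrode voltage clamp at -60 mV, 22-25 °C, in Ca-free ND96 (pH 7.5).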

[4] = molecular target: E129K mutant 5-HT3 receptor (mouse 5-HT3A subunit) (Mus musculus, UniProt P23979, E129K); assay: Agonist-induced currents, voltage clamp electrophysiology in Xenopus oocytes; type: cell-based; conditions: NR = no response
[5] = molecular target: T3, N128R mutant 5-HT3 receptor (mouse 5-HT3A subunit) (Mus musculus, UniProt P23979, N128R); assay: as above; type: cell-based; conditions: SR = small (<100 nA) responses
T3 sequence (P23979 24-483 isoform P23979-2 N128R limits assumed): T1 sequence (P23979 24-483 isoform P23979-2 N128D limits assumed) with D105R

[6] = molecular target: N128-Nha mutant 5-HT3 receptor (mouse 5-HT3A subunit); assay: Agonist-induced currents, voltage clamp electrophysiology in Xenopus oocytes; type: cell-based; conditions: SR = small (<100 nA) responses
How it was run: as §1

[7] = molecular target: E129G mutant 5-HT3 receptor (mouse 5-HT3A subunit) (Mus musculus, UniProt P23979, E129G); assay: Agonist-induced currents, voltage clamp electrophysiology in Xenopus oocytes; type: cell-based; conditions: NR = no response
[8] = molecular target: E129A mutant 5-HT3 receptor (mouse 5-HT3A subunit) (Mus musculus, UniProt P23979, E129A); assay: as above; type: cell-based; conditions: NR = no response
[9] = test system: Asn128 mutant 5-HT3 receptors (all except Ala and Val); assay: Relative efficacy of mCPBG, voltage clamp electrophysiology in Xenopus oocytes; type: cell-based, mouse; conditions: Asn128 mutations

E129Q mutant 5-HT3 receptor (mouse 5-HT3A subunit), sequence (P23979 24-483 isoform P23979-2 E129Q limits assumed): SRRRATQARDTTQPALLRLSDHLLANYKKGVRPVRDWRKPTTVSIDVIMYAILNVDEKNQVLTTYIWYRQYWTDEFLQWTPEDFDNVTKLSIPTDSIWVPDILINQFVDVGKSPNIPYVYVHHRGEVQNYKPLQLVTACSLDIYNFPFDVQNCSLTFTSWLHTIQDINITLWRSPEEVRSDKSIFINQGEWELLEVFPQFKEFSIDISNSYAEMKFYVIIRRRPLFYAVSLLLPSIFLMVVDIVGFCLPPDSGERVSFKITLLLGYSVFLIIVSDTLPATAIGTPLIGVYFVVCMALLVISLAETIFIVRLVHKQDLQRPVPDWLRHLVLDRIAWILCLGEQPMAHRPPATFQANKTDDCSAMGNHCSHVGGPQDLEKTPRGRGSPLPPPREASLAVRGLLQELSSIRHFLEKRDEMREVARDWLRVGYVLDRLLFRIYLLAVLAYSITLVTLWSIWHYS
E129K mutant 5-HT3 receptor (mouse 5-HT3A subunit), sequence (P23979 24-483 isoform P23979-2 E129K limits assumed): as the sequence (P23979 24-483 isoform P23979-2 E129Q limits assumed) above, with Q106K counted along it
E129G mutant 5-HT3 receptor (mouse 5-HT3A subunit), sequence (P23979 24-483 isoform P23979-2 E129G limits assumed): as the sequence (P23979 24-483 isoform P23979-2 E129Q limits assumed) above, with Q106G counted along it
E129A mutant 5-HT3 receptor (mouse 5-HT3A subunit), sequence (P23979 24-489 E129A): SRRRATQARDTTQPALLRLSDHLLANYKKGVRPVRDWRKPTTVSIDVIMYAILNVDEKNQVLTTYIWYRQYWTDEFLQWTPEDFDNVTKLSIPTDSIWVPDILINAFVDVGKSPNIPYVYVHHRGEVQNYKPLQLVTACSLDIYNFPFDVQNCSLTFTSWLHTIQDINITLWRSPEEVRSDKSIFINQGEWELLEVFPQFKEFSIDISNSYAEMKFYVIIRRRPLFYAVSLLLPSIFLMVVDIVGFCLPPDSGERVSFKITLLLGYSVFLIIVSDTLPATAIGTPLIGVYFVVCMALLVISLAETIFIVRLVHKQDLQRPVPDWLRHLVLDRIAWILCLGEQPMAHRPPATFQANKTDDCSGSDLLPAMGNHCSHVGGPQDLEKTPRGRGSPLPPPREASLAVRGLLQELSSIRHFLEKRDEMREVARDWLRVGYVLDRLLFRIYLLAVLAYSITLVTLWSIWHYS

Row | EC50 [4] | EC50 [5] | nH (Hill coefficient) [5] | pEC50 [5] | EC50 [6] | nH (Hill coefficient) [6] | pEC50 [6] | EC50 [7] | EC50 [8] | EC50 [2] | pEC50 ([2]; SR = small (<100 nA) responses) | increase of mCPBG Rmax compared to that of WT [9] | SMILES | nH (Hill coefficient) [1] | nH (Hill coefficient) [2] | EC50 [3] | nH (Hill coefficient) [3] | pEC50 [3]
1 | – | – | – | – | – | – | – | – | – | – | – | – | NCCc1c[nH]c2ccc(O)cc12 [5-HT, 5-hydroxytryptamine] | 1.55 ± 0.07 ^b | 1.63 ± 0.08 ^b | 4.6 µM | 1.49 ± 0.06 ^b | 5.33 ± 0.01 ^b
2 | > 100 µM | 7.3 µM | 1.93 ± 0.16 | 5.14 ± 0.02 ^b | 2.8 µM | 2.18 ± 0.23 | 5.55 ± 0.02 ^b | > 100 µM | > 100 µM | 0.27 µM | 6.56 ± 0.03 | 2−19 fold | N=C(N)NC(=N)Nc1cccc(Cl)c1 [mCPBG, m-chlorophenylbiguanide] | – | 1.54 ± 0.15 | – | – | –
